Hits are enriched below; roughly 2% of the tested compounds scored in any of these assays.
NTR1 ag = NTR1 (human) agonism; P30989; NTR1-U2OS beta-arrestin-GFP spot imaging, agonist mode; activation, % at 20 µM; hit rate 0.17% among 330,000;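 active = activation at or above 40% of the spot to cytoplasm intensity ratio, with at least 20 cells analyzed; inconclusive = wells under 20 cells, flagged as cytotoxic or low count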
PKA-R1A activ = activates the PKA-R1A holoenzyme complex | P00514+P68181 | PKA-R1A dissociation, Cy5-IP20 fluorescence polarization; scaled: DMSO 0%, 113 µM cGMP 100% | activation, % at 11.4 µM | hit rate 0.083% among 340,000;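 active = percent activation above the mean of all tested compounds plus 3 SD, cut at about 19% in these data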;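 also: higher means more PKAc released from R1A so a rise in polarization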
CAL PDZ FP-1 = inhibitors of human CAL PDZ peptide binding | AID 504414 | purified CAL PDZ, TMR-peptide fluorescence polarization, 1 h | inhibition, % at 20 µM | hit rate 0.02% among 330,000;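 active = highest replicate inhibition of at least 40%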
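Test system: tagged CAL PDZ domain / Buffer or medium: sodium phosphate/NaCl buffer pH 7.4 with TCEP, IgG, Thesit / Reagent: TMR-labelled reporter peptide T*-PRC34 bound in PDZ groove / Compound dosing: single point, 20 µM / Schedule: 1 h incubation at room temperature before polarization reading / Technique: fluorescence polarization (mP) / Benchmarks: unlabelled peptide, DMSO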
CAL PDZ FP-2 = blocks peptide binding to the human CAL PDZ domain | hit rate 0.92% among 300,000 | purified CAL PDZ, TMR-peptide fluorescence polarization, 1 h | AID 602252 | inhibition, % at 24.9 µM;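 active = mean inhibition of at least 30% with at least half of replicates also reaching 30%; inconclusive = no clear call, values can overlap the other calls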
dFosB act-1 = activators of mouse delta FosB homodimer; purified delta FosB, TAMRA-CDK5 oligo fluorescence polarization; percent of positive-control signal above neutral wells; activation, % at 25 µM; hit rate 0.99% among 340,000; P13346;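 active = mean activation above about 17%, with every replicate also reaching it, limit read from the data, passing the limit was not always enough; inconclusive = only one of the two conditions met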
Target sequence (P13346 whole entry, looked up): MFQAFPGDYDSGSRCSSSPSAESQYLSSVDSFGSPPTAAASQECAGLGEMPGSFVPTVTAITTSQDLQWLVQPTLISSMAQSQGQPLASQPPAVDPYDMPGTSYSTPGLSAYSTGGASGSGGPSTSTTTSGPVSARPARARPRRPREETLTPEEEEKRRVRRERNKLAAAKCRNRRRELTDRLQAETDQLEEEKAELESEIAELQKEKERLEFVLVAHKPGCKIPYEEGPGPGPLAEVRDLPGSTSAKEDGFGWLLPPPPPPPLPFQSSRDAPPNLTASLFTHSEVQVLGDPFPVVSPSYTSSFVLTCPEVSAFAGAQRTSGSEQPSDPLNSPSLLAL
PKA-R2B activ = activates the human PKA-R2B holoenzyme complex; PKA-R2B holoenzyme dissociation, Cy5-IP20 fluorescence polarization; R2B truncated from residue 108, S112A mutant; 0% DMSO only, 100% 113 µM cGMP; activation, % at 11.4 µM; hit rate 0.079% among 340,000; P22694+P31323;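 active = activation above a cutoff set at the mean over all compounds plus 3 SD, cut at about 18% in these data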;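 also: higher means more holoenzyme dissociation and a rise in polarization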
dFosB act-2 = delta FosB (mouse) homodimer activation; purified delta FosB, TAMRA-CDK5 oligo fluorescence polarization; normalised: neutral wells 0, positive control 100; AID 588690; activation, % at 24.9 µM; shares compounds with dFosB act-1; 2,400 tested, under 10 active;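 active = highest replicate activation at or above 34% and every replicate reaching that threshold; inconclusive = meets only one of the two criteria; inactive = meets neither criterion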;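 also: higher polarization means more probe DNA bound by delta FosB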
A number is an active result; i = inactive; ? = inconclusive; nt = no result shown.

SMILES	NTR1 ag	PKA-R1A activ	CAL PDZ FP-1	CAL PDZ FP-2	dFosB act-1	PKA-R2B activ	dFosB act-2
O=C(Nc1ccc(NC(=O)c2ccc3c(c2)OCCO3)cc1)c1ccccc1	i	i	i	i	35	i	i
CCCCNC(=O)Nc1ccccc1Br	i	i	i	i	i	i	nt
COc1cccc(NC(=O)CCNS(=O)(=O)c2ccc3c(c2)CC(C)N3C(=O)C2CC2)c1 (centres undefined)	i	i	i	nt	i	i	nt
Cc1nnc(Cc2ccco2)c2n[nH]c(C)c12	nt	i	nt	nt	nt	i	nt
Cc1ccc(NC(=O)c2c(C)nc3ccccn23)cc1C	i	i	i	i	i	i	nt
CCn1cc(C(=O)NP(=O)(Nc2ccc(C)cc2)Nc2ccc(C)cc2)c2ccccc21	i	i	i	i	35.6	i	i
Cc1ccc(C(=O)NCCc2nnc3ccc(NCc4ccc5c(c4)OCO5)nn23)cc1	i	i	i	i	51	i	i
O=C(Nc1cccc([N+](=O)[O-])c1)c1cccc(C(=O)Nc2cccc([N+](=O)[O-])c2)c1	i	i	i	i	34	i	i
COc1ccc(-c2cc(C)no2)cc1S(=O)(=O)N1CCOc2ccc(C)cc21	i	i	i	i	44	i	i
Nc1nc(Nc2ccccc2)nc(NCc2ccco2)c1[N+](=O)[O-]	i	i	i	i	26.6	i	i
N#CCC(=O)N/N=C/c1cn(Cc2ccccc2C#N)c2ccccc12	i	i	i	i	i	i	nt
c1ccc(N2CCN(Cc3cnc(N4CCOCC4)s3)CC2)cc1	i	i	i	i	i	i	nt
CCOC(=O)c1[nH]ncc1CN1CCN(Cc2ccc(C)cc2)C(CCO)C1 (centres undefined)	i	i	i	i	i	i	nt
NC(=O)c1ccc(NC(=O)COC(=O)c2ccccc2SCC(=O)N2CCCC2)cc1	nt	i	nt	nt	nt	i	nt
CC1CCc2sc(C(=O)N/N=C/c3ccc([N+](=O)[O-])cc3)cc2C1 (centres undefined)	i	i	i	i	16.8	i	i
O=C(CSc1nnc([C@@H]2CCCN2)o1)c1ccc(Cl)cc1	i	i	i	i	i	i	nt
CCc1ccc([C@@H]2C[C@H]3[C@@H](CN2S(=O)(=O)c2ccc(C)cc2)C(=O)C[C@@H](c2ccccc2F)N3S(=O)(=O)c2ccc(C)cc2)cc1	nt	i	nt	nt	nt	i	nt
NS(=O)(=O)c1cccc(NC(=O)CSc2nnc(-c3ccccc3F)n2C2CC2)c1	i	i	i	i	i	i	nt
CCn1cc(Br)c(C(=O)Nc2sc3c(c2C(N)=O)CCCC3)n1	i	i	i	i	76.0	i	i
CN(Cc1ccccc1)C(=O)c1ccc(NC(=O)Cc2ccc(NC(=O)C3CCN(C(=O)C4CCCC4)CC3)cc2)cc1	nt	i	i	i	i	i	nt
COc1ccc(C(=O)Nc2ccc(-c3nnn(CC(=O)N4CCN(C(=O)c5ccco5)CC4)n3)cc2)cc1	i	i	i	i	68	i	i
O=C(CCc1nc2ccccc2c(=O)[nH]1)NNC(=O)COc1ccccc1Cl	i	i	i	i	56	i	i
O=C1COc2ccc(C(=O)COc3ccc([N+](=O)[O-])cc3)cc2N1	i	i	i	i	18	i	i
C/C(=C\CNc1ncnc2nc[nH]c12)CO	i	i	i	i	i	i	nt
Cc1cc2nc(-c3ccc(SCC(=O)Nc4ccc5c(c4)OCCO5)nc3)[nH]c2cc1C	i	i	i	i	32	i	i
SMILES	NTR1 ag	PKA-R1A activ	CAL PDZ FP-1	CAL PDZ FP-2	dFosB act-1	PKA-R2B activ	dFosB act-2
CN(C)S(=O)(=O)c1ccc(C(=O)OCC(=O)c2ccc3c(c2)NC(=O)CO3)cc1	i	i	i	i	27	i	i
COc1cc(OC)c(/C=C2\SC(=O)N(CC(=O)Nc3ccccc3F)C2=O)c(OC)c1	i	i	i	nt	23.4	i	i
Cc1cc(C(=O)CSc2nnc(-c3ccc(OC(F)F)cc3)o2)c(C)n1Cc1cccs1	i	i	i	i	?	i	nt
Cc1ccc(Cn2c(=N)n(CC(=O)c3ccccc3)c3ccccc32)cc1	i	i	i	i	30.3	i	i
S=C(NCc1ccc2c(c1)OCO2)Nc1ccc(-c2nc3ccccc3[nH]2)cc1	i	i	i	i	32	i	i
NC(N)=NN=C(c1ccc(F)cc1)c1ccc(C(F)(F)F)cc1	nt	i	i	i	i	i	nt
COc1ccc(Cl)cc1C(=O)NNC(=O)c1cc2ccccc2o1	i	i	i	i	35	i	i
CC(C)(/C=N/O)/[N+]([O-])=C/c1ccco1	i	i	i	i	i	i	nt
COc1ccc(Cl)cc1NC(=O)COC(=O)Cc1cc(OC)c(OC)c(OC)c1	i	i	i	nt	i	i	nt
O=C(COC(=O)C1CC2CCCC(C1)C2=O)NC1CCCCC1 (centres undefined)	i	i	i	i	i	i	nt
CC1C(=O)N2CCCc3cc(NS(=O)(=O)c4ccccc4)cc1c32 (centres undefined)	i	i	i	i	i	i	nt
COc1ccc(OC)c(CN2CCN(c3ccc(S(=O)(=O)N4CCCC4)cn3)CC2)c1	i	i	i	nt	i	i	nt
CCN(CC)C(=O)CN1C(=O)C(=O)c2ccccc21	i	i	i	i	i	i	nt
C=CCn1c(SCC(=O)N(CCOC)c2c(N)n(CCCC)c(=O)[nH]c2=O)nnc1-c1ccc(Cl)cc1	i	i	i	i	i	i	nt
COc1ccc(/C=C2\SC(=O)N(CC(=O)Nc3ccc(F)cc3)C2=O)cc1O	i	i	i	i	18.9	i	i
CCN1CCN(c2c(C=O)c(Cl)nc3ccc(OC)cc23)CC1	i	i	i	i	27	i	i
CCOc1cccc(-c2c(C(=O)N/N=C/c3ccc(Br)cc3)nnn2-c2nonc2N)c1	i	i	i	i	29	i	i
O=C(Nc1ccc(NS(=O)(=O)c2ccccc2)cc1)c1ccc(Cl)cc1	i	i	i	i	26	i	i
O=S1(=O)N=C(Nc2ccc(S(=O)(=O)N3CCCCC3)cc2)c2ccccc21	i	i	i	i	47	i	i
CCOC(=O)CSc1nc(C)cc(C)n1	i	i	i	nt	16	i	i
COc1ccc(CC(=O)Nc2ccc(-c3nnc(-c4ccccc4)o3)cc2)cc1OC	i	i	nt	i	119.8	i	i
CCn1cc(C(=O)C(F)(F)F)c2ccccc21	i	i	i	i	i	i	nt
Nc1cc(=O)[nH]c(SCC(=O)Nc2ccc([N+](=O)[O-])cc2)n1	i	i	i	i	i	i	nt
O=C(NCc1ccccn1)c1ccco1	i	i	i	i	i	i	nt
CN1CCN(c2cc(-c3ccccc3)nc3cc(-c4ccc(F)cc4)nn23)CC1	i	i	i	i	i	i	nt

High-throughput results: PubChem, several laboratories
